Assay results from ChEMBL document CHEMBL4184263, “Synthetic analogues of the montanine-type alkaloids with activity against apoptosis-resistant cancer cells” (2018).
Active and inactive are the calls of the source. The rule behind the calls is not given here.

Columns and labels:
Hs 683 = experiment: Growth inhibition of apoptosis sensitive human Hs683 cells assessed as reduction in cell viability incubated for 72 hrs by MTT assay; assay type: functional; conditions: Hs 683, 72 h
Procedure, shortened: (§1)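 Cells were grown at 37 °C, 95% humidity and 5% CO₂, trypsinized and seeded. After 24 h they were treated for 72 h with compound from 10 nM to 100 μM, prepared from a 10 mM DMSO stock, or left untreated. Viability was read as MTT reduction to formazan, with untreated control optical density set as 100%. The 50% growth-reducing concentration was derived as the mean of experiments run in sextuplicate.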

U373 MG = experiment: Growth inhibition of apoptosis resistant human U373 cells assessed as reduction in cell viability incubated for 72 hrs by MTT assay; assay type: functional, U-373MG ATCC; procedure, shortened: as §1
SK-MEL-28 = experiment: Growth inhibition of apoptosis resistant human SK-MEL-28 cells assessed as reduction in cell viability incubated for 72 hrs by MTT assay; assay type: functional; conditions: SK-MEL-28, 72 h; procedure, shortened: as §1
A549 = experiment: Growth inhibition of apoptosis resistant human A549 cells assessed as reduction in cell viability incubated for 72 hrs by MTT assay; assay type: functional; conditions: A549, 72 h; procedure, shortened: as §1
B16-F10 = experiment: Growth inhibition of apoptosis sensitive mouse B16F10 cells assessed as reduction in cell viability incubated for 72 hrs by MTT assay; assay type: functional; conditions: B16-F10, 72 h; procedure, shortened: as §1
MCF7 = experiment: Growth inhibition of apoptosis sensitive human MCF7 cells assessed as reduction in cell viability incubated for 72 hrs by MTT assay; assay type: functional; conditions: MCF7, 72 h; procedure, shortened: as §1
[1] = Antiproliferative activity against human GSC22 cells assessed as inhibition of cell proliferation at 10 uM incubated for 72 hrs by bromodeoxyuridine incorporation based immunoassay; assay type: functional
Procedure, shortened: (§2)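 Patient-derived glioblastoma stem-like GSC22 cells were seeded at 1×10^3 cells/well and cultured for 24 h. They were then exposed for 72 h to compound at 1 μM to 30 μM, with DMSO as vehicle control. BrdU was added for the final 4 h. Incorporation was detected with a peroxidase-conjugated anti-BrdU antibody and substrate reaction read at 450/550 nm. Data are mean ± SEM, n=3, compared with vehicle.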

Homo sapiens = species on record: Homo sapiens; experiment: Antiproliferative activity against human GSC22 cells assessed as inhibition of cell proliferation at 1 uM incubated for 72 hrs by bromodeoxyuridine incorporation based immunoassay; assay type: functional; procedure, shortened: as §2

GI50 (SK-MEL-28)	GI50 (A549)	GI50 (B16-F10)	GI50 (MCF7)	SMILES	GI50 (Hs 683)	GI50 (U373 MG)	inhibition at 10 µM [1]	inhibition (Homo sapiens)
28 µM	23 µM	10 µM	28 µM	C#CCO[C@H]1C=C2[C@H]3C[N@@](Cc4cc5c(cc43)OCO5)[C@H]2C[C@@H]1OC	24 µM	42 µM		
65 µM	59 µM	10 µM	44 µM	CO[C@H]1C[C@H]2C(=C[C@@H]1NCc1ccccc1)[C@H]1C[N@@]2Cc2cc3c(cc21)OCO3	67 µM	72 µM		
8 µM	5 µM	8 µM	13 µM	CO[C@H]1C[C@H]2C(=C[C@@H]1O)[C@H]1CN2Cc2cc3c(cc21)OCO3	4 µM	31 µM		
4 µM	3 µM	3 µM	4 µM	CO[C@H]1C=C2[C@H]3C[N@@](Cc4cc5c(cc43)OCO5)[C@H]2C[C@@H]1OC	3 µM	5 µM	80 to 95%	Active
				CO[C@@H]1C=C[C@@]23c4cc5c(cc4CN(C[C@@H]2O)[C@H]3C1)OCO5 [(+)-HAEMANTHAMINE]			80 to 95%	Active
14 µM	10 µM	7 µM	20 µM	C=CCO[C@H]1C=C2[C@H]3C[N@@](Cc4cc5c(cc43)OCO5)[C@H]2C[C@@H]1OC	7 µM	20 µM		
> 100 µM	78 µM	39 µM	78 µM	CO[C@H]1C[C@H]2C(=C[C@@H]1Cl)[C@H]1C[N@@]2Cc2c(I)c3c(c(I)c21)OCO3	71 µM	> 100 µM		
> 100 µM	> 100 µM	> 100 µM	> 100 µM	CO[C@H]1C[C@H]2C(=C[C@@H]1Cl)[C@H]1C[N@@]2Cc2c1cc1c(c2I)OCO1	> 100 µM	> 100 µM		
> 100 µM	> 100 µM	72 µM	> 100 µM	CO[C@H]1C[C@H]2C(=C[C@@H]1O)[C@H]1C[N@]2[C@@H](OS(C)(=O)=O)c2cc3c(cc21)OCO3	> 100 µM	> 100 µM		
9 µM	18 µM	4 µM	23 µM	CO[C@H]1C[C@H]2C(=C[C@@H]1c1c[nH]c3ccccc13)[C@H]1C[N@@]2Cc2cc3c(cc21)OCO3	24 µM	9 µM	80 to 95%	Active
> 100 µM	> 100 µM	> 100 µM	> 100 µM	C#CC[N@@+]12Cc3cc4c(cc3[C@H](C1)C1=C[C@H](Cl)[C@@H](OC)C[C@@H]12)OCO4	> 100 µM	> 100 µM		
> 100 µM	> 100 µM	> 100 µM	> 100 µM	CO[C@H]1C[C@H]2C(=C[C@@H]1Cl)[C@H]1C[N@@+]2([O-])Cc2cc3c(cc21)OCO3	> 100 µM	> 100 µM		
67 µM	86 µM	11 µM	68 µM	CO[C@H]1C[C@H]2C(=C[C@@H]1c1ccc[nH]1)[C@H]1C[N@@]2Cc2cc3c(cc21)OCO3	95 µM	> 100 µM		
18 µM	9 µM	7 µM	19 µM	CO[C@H]1C[C@H]2C(=C[C@H]1Br)[C@H]1C[N@@]2Cc2cc3c(cc21)OCO3	5 µM	25 µM		
26 µM	6 µM	7 µM	17 µM	CO[C@H]1C[C@H]2C(=C[C@@H]1Cl)[C@H]1C[N@@]2Cc2cc3c(cc21)OCO3	6 µM	51 µM		
> 100 µM	59 µM	40 µM	82 µM	CCO[C@H]1C=C2[C@H]3C[N@@](Cc4cc5c(cc43)OCO5)[C@H]2C[C@@H]1OC	> 100 µM	> 100 µM		
